The values that follow come from ChEMBL document CHEMBL1153525, “Adenosine A2A receptor-antagonist/dopamine D2 receptor-agonist bivalent ligands as pharmacological tools to detect A2A-D2 receptor heteromers” (J Med Chem, 2009).

Broadly, the Ki is the equilibrium dissociation constant of an inhibitor or competing ligand from its target.

Active and inactive are the calls of the source. The calls are words filed in the database; no cut-off is given here.

The target in experiment [1] is Adenosine A2A receptor (Homo sapiens) (UniProt P29274). As to the kind of experiment: Displacement of [3H]ZM241385 from human A2aR/D2R (long isoform) coexpressed in mouse Ltk cells by scintillation counting. It is filed as cell-based. The method in brief: (§1)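 Mouse Ltk fibroblasts were transiently transfected with human A2AR, human D2R (long isoform) or both, and membranes were prepared 48 h later. Membranes were incubated 2 h at 25 °C in 50 mM Tris-HCl pH 7.4 with 10 mM MgCl2 and 2 U/mL ADA, plus 2.1 nM [3H]ZM241385 or 1.9 nM [3H]YM09151-2 and 1 μM test compound. Bound ligand was counted after filtration and expressed as % of specific binding without displacer; three independent experiments.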
For orientation: In a radioligand displacement assay an active substance lowers the binding of a labelled ligand.
Target sequence in this assay (P29274 whole entry, canonical isoform): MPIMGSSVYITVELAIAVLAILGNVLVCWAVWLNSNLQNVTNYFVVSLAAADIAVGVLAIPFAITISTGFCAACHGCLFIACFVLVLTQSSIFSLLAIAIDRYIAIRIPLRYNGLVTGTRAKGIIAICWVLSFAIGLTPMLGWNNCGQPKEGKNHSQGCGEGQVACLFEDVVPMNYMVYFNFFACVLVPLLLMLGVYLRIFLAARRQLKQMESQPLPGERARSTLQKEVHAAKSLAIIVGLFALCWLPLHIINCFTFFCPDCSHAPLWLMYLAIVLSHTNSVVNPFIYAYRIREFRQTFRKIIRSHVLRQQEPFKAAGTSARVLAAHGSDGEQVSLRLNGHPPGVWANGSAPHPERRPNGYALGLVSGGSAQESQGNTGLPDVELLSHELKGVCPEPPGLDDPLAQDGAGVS

For experiment [2] the target is unchanged. As to the kind of experiment: Displacement of [3H]ZM241385 from human A2aR/D2R (long isoform) heteromer expressed in mouse Ltk cells by scintillation counting. The format is cell-based. The method in brief:
as §1
Target sequence in this assay (P29274 whole entry, canonical isoform): as above

The subject of experiment [3] is Dopamine D2 receptor (Homo sapiens). As to the kind of experiment: Displacement of [3H]YM09151-2 from human A2aR/D2R (long isoform) heteromer expressed in mouse Ltk cells by scintillation counting.
Experiment [4] is described as follows: Displacement of [3H]ZM241385 from A2aR dimer in lamb striatum membrane assessed as high affinity macroscopic equilibrium dissociation constant by scintillation counting. It is filed as cell membranes, Ovis aries. Summed up:
(§2)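 Lamb striatal membranes (0.3-0.5 mg protein/mL) were incubated 2 h at 25 °C in 50 mM Tris-HCl pH 7.4 with 10 mM MgCl2 and 2 U/mL ADA. Radioligand was 2.1 nM [3H]ZM241385 (A2AR) or 0.9 nM [3H]YM09151-2 (D2R), against 11 competitor concentrations from 0.1 nM to 50 μM in triplicate. Nonspecific binding used 50 μM unlabeled radioligand. After GF/C filtration, counts were fitted to a two-state dimer model for KDB1 and KDB2; three experiments.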

The nature of experiment [5]: Displacement of [3H]YM09151-2 from D2R (long isoform) dimer in lamb striatum membrane low affinity macroscopic equilibrium dissociation constant by scintillation counting. It is filed as cell membranes, Ovis aries. Summed up:
as §2

Experiment [6] can be described thus: Displacement of [3H]YM09151-2 from D2R (long isoform) dimer in lamb striatum membrane high affinity macroscopic equilibrium dissociation constant by scintillation counting. The format is cell membranes, Ovis aries. The method in brief:
as §2

Experiment [7] addresses D(2) dopamine receptor (Homo sapiens) (UniProt P14416). As to the kind of experiment: Displacement of [3H]YM09151-2 from human D2R expressed in mouse Ltk cells by scintillation counting relative to control. It is filed as cell-based. The method in brief: as §1
Experiment [8] deals with Adenosine A2A receptor (Homo sapiens) (UniProt P29274). As to the kind of experiment: Displacement of [3H]ZM241385 from human A2AR expressed in mouse Ltk cells at 1 uM by scintillation counting relative to control.
Target sequence in this assay (P29274 whole entry, looked up, canonical isoform): as the sequence (P29274 whole entry, canonical isoform) above
For experiment [9] the target is unchanged. As to the kind of experiment: Displacement of [3H]ZM241385 from human A2aR expressed in mouse Ltk cells at 1 uM by scintillation counting relative to control. It is filed as cell-based. The method in brief:
as §1
Target sequence in this assay (P29274 whole entry, canonical isoform): as above

For experiment [10] the target is unchanged. As to the kind of experiment: Displacement of [3H]ZM241385 from human A2aR expressed in mouse Ltk cells by scintillation counting relative to control. The format is cell-based. The method in brief: as §1
Target sequence in this assay (P29274 whole entry, canonical isoform): as above

D(2) dopamine receptor (Homo sapiens), sequence (P14416 whole entry): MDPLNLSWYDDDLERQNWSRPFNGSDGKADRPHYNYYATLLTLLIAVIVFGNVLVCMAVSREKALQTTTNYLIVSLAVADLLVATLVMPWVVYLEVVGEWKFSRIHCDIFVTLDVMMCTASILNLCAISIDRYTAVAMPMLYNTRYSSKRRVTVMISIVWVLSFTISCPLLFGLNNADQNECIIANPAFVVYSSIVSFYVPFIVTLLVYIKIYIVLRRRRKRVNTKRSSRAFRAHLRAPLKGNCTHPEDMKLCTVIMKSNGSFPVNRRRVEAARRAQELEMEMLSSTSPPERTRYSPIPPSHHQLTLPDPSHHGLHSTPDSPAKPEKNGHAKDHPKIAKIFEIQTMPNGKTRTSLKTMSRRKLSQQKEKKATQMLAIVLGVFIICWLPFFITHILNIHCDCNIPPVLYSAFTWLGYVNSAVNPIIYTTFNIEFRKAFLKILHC

In the case of `CCCN(CCc1ccc(NC(=O)CCC(N)C(=O)NCCCCC(NC(=O)CCC(=O)NCCOCCOCCNC(=O)CCC(=O)NCCOCCOCCNC(=O)CCC(=O)NCCOCCOCCNC(=O)CCC(=O)NCCOCCOCCNC(=O)C(CCCCNC(=O)C(N)CCCCNC(=O)COc2ccc(-c3nc4c([nH]3)c(=O)n(CCC)c(=O)n4CCC)cc2)NC(C)=O)C(N)=O)cc1)C1CCc2c(O)cccc2C1` (stereo not given), the result in experiment [1], in experiment [2] and in [3] was Active.
With `CCCN(CCc1ccc(NC(=O)CCC(N)C(=O)NCCCCC(NC(=O)CCC(=O)NCCOCCOCCNC(=O)CCC(=O)NCCOCCOCCNC(=O)CCC(=O)NCCOCCOCCNC(=O)CCC(=O)NCCOCCOCCNC(=O)CCC(=O)NCCOCCOCCNC(=O)C(CCCCNC(=O)C(N)CCCCNC(=O)COc2ccc(-c3nc4c([nH]3)c(=O)n(CCC)c(=O)n4CCC)cc2)NC(C)=O)C(N)=O)cc1)C1CCc2c(O)cccc2C1` (stereo not given), the result in [1], in experiment [2] and in experiment [3] was Active.
Consider `CCCN(CCc1ccc(NC(=O)CCC(N)C(=O)NCCCCC(NC(=O)C(CCCCNC(=O)C(N)CCCCNC(=O)COc2ccc(-c3nc4c([nH]3)c(=O)n(CCC)c(=O)n4CCC)cc2)NC(C)=O)C(N)=O)cc1)C1CCc2c(O)cccc2C1` (stereo not given), for which the outcome in [1], in [2] and in experiment [3] was Active. Further, the Ki in [4] turned out to be 55 nM; in experiment [5] it was 9000 nM; in [6] it was 1 nM.
As for `CCCN(CCc1ccc(NC(=O)CCC(N)C(=O)NCCCCC(NC(=O)CCC(=O)NCCOCCOCCNC(=O)CCC(=O)NCCOCCOCCNC(=O)C(CCCCNC(C)=O)NC(C)=O)C(N)=O)cc1)C1CCc2c(O)cccc2C1` (stereo not given), the Ki turned out to be 12000 nM in [5] and 11 nM in experiment [6]. Moreover, the result in experiment [3] was Active.
As to `CCCN(CCc1ccc(NC(=O)CCC(N)C(=O)NCCCCC(NC(=O)CCC(=O)NCCOCCOCCNC(=O)CCC(=O)NCCOCCOCCNC(=O)CCC(=O)NCCOCCOCCNC(=O)CCC(=O)NCCOCCOCCNC(=O)CCC(=O)NCCOCCOCCNC(=O)CCC(=O)NCCOCCOCCNC(=O)CCC(=O)NCCOCCOCCNC(=O)C(CCCCNC(=O)C(N)CCCCNC(=O)COc2ccc(-c3nc4c([nH]3)c(=O)n(CCC)c(=O)n4CCC)cc2)NC(C)=O)C(N)=O)cc1)C1CCc2c(O)cccc2C1` (stereo not given), the result in experiment [1], in experiment [2] and in experiment [3] was Active. Besides, the result in experiment [7] was inactive.
Turning to `CCCN(CCc1ccc(NC(=O)CCC(N)C(=O)NCCCCC(NC(=O)C(CCCCNC(C)=O)NC(C)=O)C(N)=O)cc1)C1CCc2c(O)cccc2C1` (stereo not given), the Ki in experiment [5] came out at 9000 nM; in experiment [6] it was 4 nM. The result in experiment [3] was Active.
As for `CCCN(CCc1ccc(NC(=O)CCC(N)C(=O)NCCCCC(NC(=O)CCC(=O)NCCOCCOCCNC(=O)CCC(=O)NCCOCCOCCNC(=O)C(CCCCNC(=O)C(N)CCCCNC(=O)COc2ccc(-c3nc4c([nH]3)c(=O)n(CCC)c(=O)n4CCC)cc2)NC(C)=O)C(N)=O)cc1)C1CCc2c(O)cccc2C1` (stereo not given), the outcome in experiment [1], in experiment [2] and in [3] was Active. Besides, the Ki in [4] stood at 80 nM; in experiment [5], 1400 nM; in experiment [6] it was 1.1 nM.
In turn, `CCCn1c(=O)c2[nH]c(-c3ccc(OCC(=O)NCCCCC(N)C(=O)NCCCCC(NC(C)=O)C(=O)NC(CCCCNC(C)=O)C(N)=O)cc3)nc2n(CCC)c1=O` (stereo not given) came in with an Activity in [2] of 58%. Besides, the inhibition constant (Ki) in experiment [4] stood at 160 nM.
For `CCCN(CCc1ccc(NC(=O)CCC(N)C(=O)NCCCCC(NC(=O)CCC(=O)NCCOCCOCCNC(=O)C(CCCCNC(C)=O)NC(C)=O)C(N)=O)cc1)C1CCc2c(O)cccc2C1` (stereo not given), the outcome in experiment [8], in experiment [9] and in experiment [3] was Active. In addition, the result in [10] and in experiment [7] was inactive. The Ki in [5] worked out at 15000 nM; in experiment [6], 11 nM.
Regarding `CCCN(CCc1ccc(NC(=O)CCC(N)C(=O)NCCCCC(NC(=O)CCC(=O)NCCOCCOCCNC(=O)CCC(=O)NCCOCCOCCNC(=O)CCC(=O)NCCOCCOCCNC(=O)CCC(=O)NCCOCCOCCNC(=O)CCC(=O)NCCOCCOCCNC(=O)CCC(=O)NCCOCCOCCNC(=O)C(CCCCNC(=O)C(N)CCCCNC(=O)COc2ccc(-c3nc4c([nH]3)c(=O)n(CCC)c(=O)n4CCC)cc2)NC(C)=O)C(N)=O)cc1)C1CCc2c(O)cccc2C1` (stereo not given), the outcome in experiment [1], in experiment [2] and in experiment [3] was Active.
With `CCCn1c(=O)c2[nH]c(-c3ccc(OCC(=O)NCCCCC(N)C(=O)NCCCCC(NC(C)=O)C(=O)NCCOCCOCCNC(=O)CCC(=O)NCCOCCOCCNC(=O)CCC(=O)NCCOCCOCCNC(=O)CCC(=O)NC(CCCCNC(C)=O)C(N)=O)cc3)nc2n(CCC)c1=O` (stereo not given), the outcome in experiment [8] and in experiment [9] was Active. The Ki in experiment [4] amounted to 364 nM.
As for `CCCn1c(=O)c2[nH]c(-c3ccc(OCC(=O)NCCCCC(N)C(=O)NCCCCC(NC(C)=O)C(=O)NCCOCCOCCNC(=O)CCC(=O)NCCOCCOCCNC(=O)CCC(=O)NC(CCCCNC(C)=O)C(N)=O)cc3)nc2n(CCC)c1=O` (stereo not given), the Ki in experiment [4] was 268 nM.
As for `CCCN(CCc1ccc(NC(=O)CCC(N)C(=O)NCCCCC(NC(=O)CCC(=O)NCCOCCOCCNC(=O)CCC(=O)NCCOCCOCCNC(=O)CCC(=O)NCCOCCOCCNC(=O)CCC(=O)NCCOCCOCCNC(=O)CCC(=O)NCCOCCOCCNC(=O)C(CCCCNC(C)=O)NC(C)=O)C(N)=O)cc1)C1CCc2c(O)cccc2C1` (stereo not given), in [3], the outcome was Active.
As for `CCCn1c(=O)c2[nH]c(-c3ccc(OCC(=O)NCCCCC(N)C(=O)NCCCCC(NC(C)=O)C(=O)NCCOCCOCCNC(=O)CCC(=O)NC(CCCCNC(C)=O)C(N)=O)cc3)nc2n(CCC)c1=O` (stereo not given), the result in [8] and in [9] was Active. For the same compound, the result in [7] was inactive. The Ki in experiment [4] is 246 nM.
In the case of `CCCN(CCc1ccc(NC(=O)CCC(N)C(=O)NCCCCC(NC(=O)CCC(=O)NCCOCCOCCNC(=O)CCC(=O)NCCOCCOCCNC(=O)CCC(=O)NCCOCCOCCNC(=O)C(CCCCNC(C)=O)NC(C)=O)C(N)=O)cc1)C1CCc2c(O)cccc2C1` (stereo not given), the result in experiment [8], in experiment [9] and in experiment [3] was Active. Besides, the result in experiment [10] and in experiment [7] was inactive. In addition, the Ki in experiment [5] was 9000 nM; in [6] it was 13 nM.
In turn, `CCCn1c(=O)c2[nH]c(-c3ccc(OCC(=O)NCCCCC(N)C(=O)NCCCCC(NC(C)=O)C(=O)NCCOCCOCCNC(=O)CCC(=O)NCCOCCOCCNC(=O)CCC(=O)NCCOCCOCCNC(=O)CCC(=O)NCCOCCOCCNC(=O)CCC(=O)NCCOCCOCCNC(=O)CCC(=O)NCCOCCOCCNC(=O)CCC(=O)NCCOCCOCCNC(=O)CCC(=O)NC(CCCCNC(C)=O)C(N)=O)cc3)nc2n(CCC)c1=O` (stereo not given) registered an Activity in experiment [2] of 17%.
For `CCCN(CCc1ccc(NC(=O)CCC(N)C(=O)NCCCCC(NC(=O)CCC(=O)NCCOCCOCCNC(=O)CCC(=O)NCCOCCOCCNC(=O)CCC(=O)NCCOCCOCCNC(=O)CCC(=O)NCCOCCOCCNC(=O)CCC(=O)NCCOCCOCCNC(=O)CCC(=O)NCCOCCOCCNC(=O)C(CCCCNC(C)=O)NC(C)=O)C(N)=O)cc1)C1CCc2c(O)cccc2C1` (stereo not given), in [3], the result was Active.
On the same count and under the same terms, for `CCCN(CCc1ccc(NC(=O)CCC(N)C(=O)NCCCCC(NC(=O)CCC(=O)NCCOCCOCCNC(=O)CCC(=O)NCCOCCOCCNC(=O)CCC(=O)NCCOCCOCCNC(=O)CCC(=O)NCCOCCOCCNC(=O)C(CCCCNC(C)=O)NC(C)=O)C(N)=O)cc1)C1CCc2c(O)cccc2C1` (stereo not given) the value was “Active”; for `CCCN(CCc1ccc(NC(=O)CCC(N)C(=O)NCCCCC(NC(=O)CCC(=O)NCCOCCOCCNC(=O)CCC(=O)NCCOCCOCCNC(=O)CCC(=O)NCCOCCOCCNC(=O)CCC(=O)NCCOCCOCCNC(=O)CCC(=O)NCCOCCOCCNC(=O)CCC(=O)NCCOCCOCCNC(=O)CCC(=O)NCCOCCOCCNC(=O)C(CCCCNC(C)=O)NC(C)=O)C(N)=O)cc1)C1CCc2c(O)cccc2C1` (stereo not given), “Active”.
